In ChEMBL document CHEMBL4725282, “Discovery of a Conformationally Constrained Oxazolidinone with Improved Safety and Efficacy Profiles for the Treatment of Multidrug-Resistant Tuberculosis” (J Med Chem, 2020):

Legend:
[1] = Toxicity in male Sprague-Dawley rat assessed as change in hemoglobin count at 150 mg/kg/day, po administered for 4 weeks followed by 2 week recovery period (Rvb =144 +/- 5 g/L); type: organism-based; details: in vivo, 672 h
[2] = Toxicity in female Sprague-Dawley rat assessed as change in platelet count at 50 mg/kg/day, po administered for 4 weeks followed by 2 week recovery period (Rvb =1051 +/- 122 10^9/L); type: organism-based; details: in vivo, 672 h
[3] = Toxicity in female Sprague-Dawley rat assessed as body weight loss at 50 to 450 mg/kg/day, po administered for 4 weeks measured at 1 week interval; type: organism-based; details: in vivo, 672 h, dose 50-450 mg/kg/day
How it was run: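 SD rats, 6-7 weeks, 12 male and 12 female per group. Oral dosing once daily at 50, 150 or 450 mg/kg/day or vehicle for 4 weeks, then 2-week recovery. 8 per sex dissected after last dose, remaining 4 per sex after 14-day recovery. Body weight, urine, food intake and clinical signs monitored.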

[4] = Toxicity in male Sprague-Dawley rat assessed as body weight loss at 50 to 450 mg/kg/day, po administered for 4 weeks followed by 2 week recovery period measured at 1 week interval; type: organism-based; details: in vivo, 672 h, dose 50-450 mg/kg/day
How it was run: (§1)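 SD rats, 6-7 weeks old (96 in total), split into vehicle, 50, 150 and 450 mg/kg/day groups of 12 females and 12 males each, given oral doses once daily for 4 weeks, then 2 weeks of recovery. Mortality, body weight, food intake, eyes, urine and neuropsychic signs were observed. Organ and bone marrow histopathology was done on 8 rats per sex per group after the last dose and on the remaining 4 per sex after 14 days of recovery.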

[5] = Toxicity in female Sprague-Dawley rat assessed as change in red blood cell count at 450 mg/kg/day, po administered for 4 weeks followed by 2 week recovery period (Rvb =7.32 +/- 0.20 10^12/L); type: organism-based; details: in vivo, 672 h
[6] = Toxicity in male Sprague-Dawley rat assessed as changes in neuropsychic symptoms at 50 to 450 mg/kg/day, po administered for 4 weeks measured during last 24 hrs of treatment period; type: organism-based; details: in vivo, 672 h, dose 50-450 mg/kg/day
[7] = Toxicity in female Sprague-Dawley rat assessed as effect on food consumption at 50 to 450 mg/kg/day, po administered for 4 weeks followed by 2 week recovery period measured at 1 week interval; type: organism-based; details: in vivo, 672 h, dose 50-450 mg/kg/day; how it was run: as §1
[8] = Toxicity in male Sprague-Dawley rat assessed as change in white blood cell count at 50 mg/kg/day, po administered for 4 weeks followed by 2 week recovery period (Rvb =6.12 +/- 1.10 10^9/L); type: organism-based; details: in vivo, 672 h
How it was run: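 SD rats aged 6-7 weeks, 24 per group (12 female, 12 male): vehicle, 50, 150 or 450 mg/kg/day given orally once daily for 4 weeks, then 2-week recovery. 8 per sex per group dissected after the last dose and 4 per sex after 14-day recovery. Hematology included WBC count, reported as mean ± SD (n = 12), compared with vehicle.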

[9] = Toxicity in male Sprague-Dawley rat assessed as mortality at 50 to 450 mg/kg/day, po administered for 4 weeks followed by 2 week recovery period; type: organism-based; details: in vivo, 672 h, dose 50-450 mg/kg/day
[10] = Toxicity in male Sprague-Dawley rat assessed as abnormalities in urine at 50 to 450 mg/kg/day, po administered for 4 weeks followed by 2 week recovery period measured within last 7 days of recover period; type: organism-based; details: in vivo, 672 h, dose 50-450 mg/kg/day; how it was run: as §1
[11] = Toxicity in female Sprague-Dawley rat assessed as change in white blood cell count at 150 mg/kg/day, po administered for 4 weeks followed by 2 week recovery period (Rvb =3.61 +/- 0.75 10^9/L); type: organism-based; details: in vivo, 672 h
[12] = Toxicity in female Sprague-Dawley rat assessed as changes in neuropsychic symptoms at 50 to 450 mg/kg/day, po administered for 4 weeks followed by 2 week recovery period measured during last 24 hrs of recovery period; type: organism-based; details: in vivo, 672 h, dose 50-450 mg/kg/day; how it was run: as §1
[13] = Half life in Sprague-Dawley rat hepatocytes at 2 uM by LC-MS/MS analysis; type: ADME, cell-based, Hepatocyte
How it was run: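 Hepatocytes (male CD-1 mouse, male SD rat, male beagle dog, male cynomolgus monkey, pooled human), final 1 μM compound and 1 million cells/mL, made by mixing 2 μM compound with 2 million cells/mL. Incubated at 37 °C in a CO2 incubator; sampled at 0, 15, 30, 60, 90 and 120 min. Quenched with methanol/ACN containing 0.1% formic acid. Parent remaining measured by LC-MS/MS.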

[14] = Toxicity in female Sprague-Dawley rat assessed as change in lymphocyte level at 150 mg/kg/day, po administered for 4 weeks followed by 2 week recovery period (Rvb =76.9 +/- 4.6 %); type: organism-based; details: in vivo, 672 h
[15] = Toxicity in female Sprague-Dawley rat assessed as change in lymphocyte level at 450 mg/kg/day, po administered for 4 weeks followed by 2 week recovery period (Rvb =76.9 +/- 4.6 %); type: organism-based; details: in vivo, 672 h
[16] = Toxicity in female Sprague-Dawley rat assessed as change in red blood cell count at 150 mg/kg/day, po administered for 4 weeks followed by 2 week recovery period (Rvb =7.32 +/- 0.20 10^12/L); type: organism-based; details: in vivo, 672 h
[17] = Toxicity in male Sprague-Dawley rat assessed as change in hemoglobin count at 50 mg/kg/day, po administered for 4 weeks followed by 2 week recovery period (Rvb =144 +/- 5 g/L); type: organism-based; details: in vivo, 672 h
[18] = Toxicity in male Sprague-Dawley rat assessed as histopathological changes in bone marrow at 450 mg/kg/day, po administered for 4 weeks followed by 2 week recovery period; type: organism-based; details: in vivo, 672 h
[19] = Toxicity in female Sprague-Dawley rat assessed as histopathological changes in bone marrow at 450 mg/kg/day, po administered for 4 weeks followed by 2 week recovery period; type: organism-based; details: in vivo, 672 h; how it was run: as §1
[20] = Toxicity in female Sprague-Dawley rat assessed as mortality at 50 to 450 mg/kg/day, po administered for 4 weeks followed by 2 week recovery period; type: organism-based; details: in vivo, 672 h, dose 50-450 mg/kg/day; how it was run: as §1
[21] = target: Cytochrome P450 2D6 (Homo sapiens, UniProt P10635); assay: Inhibition of CYP2D6 in human liver microsomes after 20 mins by LC-MS/MS analysis; type: ADME
How it was run: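 Human liver microsomes (0.2 mg/mL) in phosphate buffer, 20 min incubation with compound at 0.1-50 μM alongside isoform-specific substrates and a positive control. Substrate remaining monitored by LC-MS/MS at each concentration; IC50 derived.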

[22] = Toxicity in female Sprague-Dawley rat assessed as change in lymphocyte level at 50 mg/kg/day, po administered for 4 weeks followed by 2 week recovery period (Rvb =76.9 +/- 4.6 %); type: organism-based; details: in vivo, 672 h
[23] = Toxicity in female Sprague-Dawley rat assessed as change in mean corpuscular volume at 150 mg/kg/day, po administered for 4 weeks followed by 2 week recovery period (Rvb =56.1 +/- 0.8 fL); type: organism-based; details: in vivo, 672 h
[24] = Toxicity in female Sprague-Dawley rat assessed as change in mean corpuscular hemoglobin at 450 mg/kg/day, po administered for 4 weeks followed by 2 week recovery period (Rvb =18.5 +/- 0.6 pg); type: organism-based; details: in vivo, 672 h
[25] = Toxicity in male Sprague-Dawley rat assessed as change in mean corpuscular hemoglobin at 450 mg/kg/day, po administered for 4 weeks followed by 2 week recovery period (Rvb =18.3 +/- 0.4 pg); type: organism-based; details: in vivo, 672 h
[26] = Toxicity in female Sprague-Dawley rat assessed as change in mean corpuscular volume at 50 mg/kg/day, po administered for 4 weeks followed by 2 week recovery period (Rvb =56.1 +/- 0.8 fL); type: organism-based; details: in vivo, 672 h

Cytochrome P450 2D6, sequence (P10635 whole entry, canonical isoform): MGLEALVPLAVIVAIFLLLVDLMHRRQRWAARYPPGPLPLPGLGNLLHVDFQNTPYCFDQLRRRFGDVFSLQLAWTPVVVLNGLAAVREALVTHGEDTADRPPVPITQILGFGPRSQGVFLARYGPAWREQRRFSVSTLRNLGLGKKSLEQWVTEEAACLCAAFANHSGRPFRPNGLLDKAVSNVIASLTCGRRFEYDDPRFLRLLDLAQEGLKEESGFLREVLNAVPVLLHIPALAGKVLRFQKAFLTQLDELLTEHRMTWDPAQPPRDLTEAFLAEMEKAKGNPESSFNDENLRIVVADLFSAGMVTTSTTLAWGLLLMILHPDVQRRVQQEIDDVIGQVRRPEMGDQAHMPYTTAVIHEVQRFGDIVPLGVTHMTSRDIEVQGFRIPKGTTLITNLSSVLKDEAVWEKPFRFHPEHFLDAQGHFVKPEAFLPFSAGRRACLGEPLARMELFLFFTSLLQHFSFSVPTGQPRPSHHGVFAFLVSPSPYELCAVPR

## CC(=O)NC[C@@H]1OC(=O)N2c3cc(F)c(N4CCSCC4)cc3OC[C@@H]12
[1]
  Activity: 141 g/L
[2]
  Activity: 1094 10^9/L
[3]
  Activity: Non-Toxic
[4]
  Activity: Non-Toxic
[5]
  Activity: 6.53 10^12/L
[6]
  Activity: Non-Toxic
[7]
  Activity: Non-Toxic
[8]
  Activity: 6.22 10^9/L
[9]
  Activity: Non-Toxic
[10]
  Activity: Non-Toxic
[11]
  Activity: 3.04 10^9/L
[12]
  Activity: Non-Toxic
[13]
  half-life at 2 µM: 1.67 h
[14]
  Activity: 83%
[15]
  Activity: 83.7%
[16]
  Activity: 6.61 10^12/L
[17]
  Activity: 136 g/L
[18]
  Activity: Non-Toxic
[19]
  Activity: Non-Toxic
[20]
  Activity: Non-Toxic
[21]
  IC50: > 50 µM
[22]
  Activity: 80.7%
[23]
  Activity: 56.6 fL
[24]
  Activity: 18.7 pg
[25]
  Activity: 18.7 pg
[26]
  Activity: 56.5 fL
